Legend:
[1] = target: Excitatory amino acid transporter 2 (Homo sapiens, UniProt P43004); experiment: Activity against human EAAT2 transfected in HEK293 cells; format: cell-based
Summary of the method: (§1)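 HEK293 lines stably expressing the human transporter were grown on poly-D-lysine plates in DMEM with 10% dialyzed FBS, pen/strep and 1 mg/mL G-418. After 16-24 h, cells were put in Krebs buffer (pH 7.4) containing inhibitor and loaded with FMP dye for 30 min at 37 °C. Plates were read at 30 °C (ex 530/em 560 nm) up to 1 min after adding 30 µM Glu. Runs were in triplicate, ≥3 times. IC50 was converted to Ki by Cheng-Prusoff.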

[2] = target: T1, Excitatory amino acid transporter 3 (Homo sapiens, UniProt P43005); experiment: Activity against human EAAT3 transfected in HEK293 cells; format: cell-based; summary of the method: as §1
T1 sequence (P43005 whole entry): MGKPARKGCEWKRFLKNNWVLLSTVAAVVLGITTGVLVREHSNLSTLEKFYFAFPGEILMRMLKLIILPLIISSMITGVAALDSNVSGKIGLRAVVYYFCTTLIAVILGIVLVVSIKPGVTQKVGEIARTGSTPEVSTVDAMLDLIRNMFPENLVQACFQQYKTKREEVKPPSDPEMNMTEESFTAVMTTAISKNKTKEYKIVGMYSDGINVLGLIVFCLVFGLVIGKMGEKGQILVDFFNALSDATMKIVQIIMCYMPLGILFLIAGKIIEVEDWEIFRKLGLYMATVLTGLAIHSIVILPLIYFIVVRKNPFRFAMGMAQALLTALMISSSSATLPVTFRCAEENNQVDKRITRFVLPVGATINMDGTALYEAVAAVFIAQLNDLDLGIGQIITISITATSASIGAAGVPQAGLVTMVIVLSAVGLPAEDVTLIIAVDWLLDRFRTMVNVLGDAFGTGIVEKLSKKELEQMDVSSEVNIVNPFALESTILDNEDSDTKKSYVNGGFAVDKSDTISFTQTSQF

[3] = target: Excitatory amino acid transporter 1 (Homo sapiens, UniProt P43003); experiment: Activity against human EAAT1 transfected in HEK293 cells; format: cell-based; summary of the method: as §1
Excitatory amino acid transporter 1, sequence (P43003 whole entry): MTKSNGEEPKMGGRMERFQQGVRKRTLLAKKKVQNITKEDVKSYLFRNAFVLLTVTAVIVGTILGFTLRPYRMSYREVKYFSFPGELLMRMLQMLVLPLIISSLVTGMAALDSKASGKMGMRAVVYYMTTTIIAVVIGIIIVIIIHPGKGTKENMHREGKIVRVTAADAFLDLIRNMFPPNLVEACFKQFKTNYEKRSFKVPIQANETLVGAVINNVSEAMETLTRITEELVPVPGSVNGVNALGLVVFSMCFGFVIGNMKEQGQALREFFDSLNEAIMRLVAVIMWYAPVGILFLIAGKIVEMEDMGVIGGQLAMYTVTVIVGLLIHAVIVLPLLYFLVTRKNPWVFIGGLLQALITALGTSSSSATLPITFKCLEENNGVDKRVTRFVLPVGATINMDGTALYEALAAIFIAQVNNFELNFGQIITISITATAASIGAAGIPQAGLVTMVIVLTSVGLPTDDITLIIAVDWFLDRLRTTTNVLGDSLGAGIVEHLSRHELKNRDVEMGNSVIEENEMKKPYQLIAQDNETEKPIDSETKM

[4] = target: Glutamate receptor ionotropic, AMPA (Rattus norvegicus, UniProt P19490+P19491+P19492+P19493); experiment: Displacement of [3H]AMPA from AMPA receptor in rat brain; format: tissue-based
Summary of the method: (§2)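 Radioligand binding used rat brain membranes prepared by the Ransom and Stec method. Ligands were 5 nM [³H]AMPA for AMPA sites, 5 nM [³H]KAIN for kainate sites and 2 nM [³H]CGP 39653 for NMDA sites, and the value is reported as IC50.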

Glutamate NMDA receptor = experiment: Displacement of [3H]CGP-39653 from NMDA preferring iGlu receptor in rat brain; format: tissue-based
[5] = target: Metabotropic glutamate receptor 2 (Homo sapiens, UniProt Q14416); experiment: Activity against mGluR2
Metabotropic glutamate receptor 2, sequence (Q14416 whole entry): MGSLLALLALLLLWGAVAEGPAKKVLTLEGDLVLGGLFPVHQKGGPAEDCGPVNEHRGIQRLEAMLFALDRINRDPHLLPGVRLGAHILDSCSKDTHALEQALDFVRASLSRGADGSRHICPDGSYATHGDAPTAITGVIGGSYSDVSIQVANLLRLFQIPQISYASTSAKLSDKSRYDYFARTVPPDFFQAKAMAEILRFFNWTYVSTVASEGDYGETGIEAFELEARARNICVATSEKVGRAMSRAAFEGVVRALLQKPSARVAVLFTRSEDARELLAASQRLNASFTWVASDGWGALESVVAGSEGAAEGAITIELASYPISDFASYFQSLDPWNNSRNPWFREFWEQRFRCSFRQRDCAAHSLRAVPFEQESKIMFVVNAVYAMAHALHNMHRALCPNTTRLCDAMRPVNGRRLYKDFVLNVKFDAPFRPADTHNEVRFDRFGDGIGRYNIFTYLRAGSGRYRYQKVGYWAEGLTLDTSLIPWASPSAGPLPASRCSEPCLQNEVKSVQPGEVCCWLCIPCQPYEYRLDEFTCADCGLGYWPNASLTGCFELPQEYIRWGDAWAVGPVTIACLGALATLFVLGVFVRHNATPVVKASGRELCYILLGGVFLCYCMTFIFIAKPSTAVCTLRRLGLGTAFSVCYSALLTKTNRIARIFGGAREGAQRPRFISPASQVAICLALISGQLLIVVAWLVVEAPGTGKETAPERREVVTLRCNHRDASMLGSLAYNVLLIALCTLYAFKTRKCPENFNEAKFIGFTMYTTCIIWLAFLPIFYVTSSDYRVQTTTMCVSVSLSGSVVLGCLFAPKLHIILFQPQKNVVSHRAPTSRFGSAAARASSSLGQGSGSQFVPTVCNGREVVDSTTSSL

[6] = target: Glutamate receptor ionotropic, kainate; experiment: Displacement of [3H]KAIN from kainate receptor in rat brain; format: tissue-based; summary of the method: as §2
[7] = target: Metabotropic glutamate receptor 1 (Homo sapiens, UniProt Q13255); experiment: Activity against mGluR1
Metabotropic glutamate receptor 1, sequence (Q13255 whole entry): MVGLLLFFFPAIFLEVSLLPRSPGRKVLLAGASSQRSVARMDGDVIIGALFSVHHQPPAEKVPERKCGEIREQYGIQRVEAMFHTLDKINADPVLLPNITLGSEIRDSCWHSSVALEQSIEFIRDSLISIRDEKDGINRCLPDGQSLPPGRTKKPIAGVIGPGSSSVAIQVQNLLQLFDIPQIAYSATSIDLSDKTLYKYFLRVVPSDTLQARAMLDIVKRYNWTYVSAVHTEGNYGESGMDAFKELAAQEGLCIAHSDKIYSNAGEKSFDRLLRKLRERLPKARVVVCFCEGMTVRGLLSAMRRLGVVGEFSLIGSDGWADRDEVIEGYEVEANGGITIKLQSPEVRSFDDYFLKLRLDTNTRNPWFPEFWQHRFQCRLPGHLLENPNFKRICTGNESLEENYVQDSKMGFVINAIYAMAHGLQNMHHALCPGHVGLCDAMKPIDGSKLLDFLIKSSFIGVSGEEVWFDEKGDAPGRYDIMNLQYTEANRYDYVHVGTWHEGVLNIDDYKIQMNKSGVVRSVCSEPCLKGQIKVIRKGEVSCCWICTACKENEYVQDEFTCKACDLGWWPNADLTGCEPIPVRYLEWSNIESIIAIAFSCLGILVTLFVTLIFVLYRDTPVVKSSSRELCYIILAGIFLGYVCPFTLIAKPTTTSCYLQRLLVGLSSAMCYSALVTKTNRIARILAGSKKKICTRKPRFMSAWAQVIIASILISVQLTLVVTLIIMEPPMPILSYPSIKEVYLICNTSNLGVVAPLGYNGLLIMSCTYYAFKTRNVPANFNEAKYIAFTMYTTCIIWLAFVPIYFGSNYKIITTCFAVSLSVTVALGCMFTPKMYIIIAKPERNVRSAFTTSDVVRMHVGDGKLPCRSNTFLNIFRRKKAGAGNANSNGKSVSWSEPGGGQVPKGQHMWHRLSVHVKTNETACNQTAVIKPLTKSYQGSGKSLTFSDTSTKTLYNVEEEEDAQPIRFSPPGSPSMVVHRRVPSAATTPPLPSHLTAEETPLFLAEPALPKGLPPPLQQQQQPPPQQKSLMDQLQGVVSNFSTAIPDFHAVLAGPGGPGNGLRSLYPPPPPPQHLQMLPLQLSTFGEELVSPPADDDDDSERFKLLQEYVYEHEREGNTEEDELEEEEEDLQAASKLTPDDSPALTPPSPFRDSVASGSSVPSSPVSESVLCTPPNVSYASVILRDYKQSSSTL

Excitatory amino acid transporter 2, sequence (P43004 whole entry): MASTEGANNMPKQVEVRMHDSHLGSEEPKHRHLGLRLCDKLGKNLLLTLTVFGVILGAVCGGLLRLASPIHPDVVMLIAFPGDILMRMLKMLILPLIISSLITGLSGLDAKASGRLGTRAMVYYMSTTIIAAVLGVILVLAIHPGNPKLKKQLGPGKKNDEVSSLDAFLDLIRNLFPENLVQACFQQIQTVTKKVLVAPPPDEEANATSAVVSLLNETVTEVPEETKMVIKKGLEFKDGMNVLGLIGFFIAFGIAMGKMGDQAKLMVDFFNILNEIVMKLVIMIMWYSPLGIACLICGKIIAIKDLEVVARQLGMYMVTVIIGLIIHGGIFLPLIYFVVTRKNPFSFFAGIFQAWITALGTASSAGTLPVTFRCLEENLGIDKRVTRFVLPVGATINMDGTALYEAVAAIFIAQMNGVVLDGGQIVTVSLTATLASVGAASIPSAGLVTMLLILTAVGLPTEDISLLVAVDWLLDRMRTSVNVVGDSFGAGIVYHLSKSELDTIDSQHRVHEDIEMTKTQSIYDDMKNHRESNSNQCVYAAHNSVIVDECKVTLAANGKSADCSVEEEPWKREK

## O=C(O)[C@H]1CC2CC1[C@@H](C(=O)O)N2 (stereo partly specified)
[1]
  Ki: > 400 µM
[2]
  Ki: > 400 µM
[3]
  Ki: > 400 µM

## O=C(O)[C@H]1CC[C@H]2CN[C@H](C(=O)O)[C@H]21
[1]
  Ki: 52 µM
[4]
  IC50: > 100 µM
Glutamate NMDA receptor
  Ki: 2.9 µM
[5]
  EC50: 1000 µM
[6]
  IC50: 14 µM
[2]
  Ki: 46 µM
[3]
  Ki: 127 µM
[7]
  EC50: > 1000 µM
